Peptide text beside a SMILES is read from it.
How the values were obtained:
smTas1R2:S67I+smTas1R3 = smTas1R2:S67I+smTas1R3 (Saimiri sciureus, UniProt A3QP08, S67I); test: Ca2+ mobilization, mutated squirrel monkey receptor; assay type: cell-based, squirrel monkey (Saimiri sciureus); conditions: aspartame 10mM, neotame 1mM, sucralose 2 mM; compared with smTas1R2/smTas1R3
[1] = molecular target: T1, hTas1R2:I67S/D142E+hTas1R3 (Homo sapiens, UniProt Q8TE23, D142E/I67S); test: Ca2+ mobilization, mutated human receptor; assay type: cell-based; conditions: for calcium response to sweetener: aspartame 10mM, neotame 1mM, sucralose 2 mM, compared with hTas1R2/hTas1R3; for response in dose-response experiment: versus hTas1R2+hTas1R3
T1 sequence (Q8TE23 20-839 I67S/D142E): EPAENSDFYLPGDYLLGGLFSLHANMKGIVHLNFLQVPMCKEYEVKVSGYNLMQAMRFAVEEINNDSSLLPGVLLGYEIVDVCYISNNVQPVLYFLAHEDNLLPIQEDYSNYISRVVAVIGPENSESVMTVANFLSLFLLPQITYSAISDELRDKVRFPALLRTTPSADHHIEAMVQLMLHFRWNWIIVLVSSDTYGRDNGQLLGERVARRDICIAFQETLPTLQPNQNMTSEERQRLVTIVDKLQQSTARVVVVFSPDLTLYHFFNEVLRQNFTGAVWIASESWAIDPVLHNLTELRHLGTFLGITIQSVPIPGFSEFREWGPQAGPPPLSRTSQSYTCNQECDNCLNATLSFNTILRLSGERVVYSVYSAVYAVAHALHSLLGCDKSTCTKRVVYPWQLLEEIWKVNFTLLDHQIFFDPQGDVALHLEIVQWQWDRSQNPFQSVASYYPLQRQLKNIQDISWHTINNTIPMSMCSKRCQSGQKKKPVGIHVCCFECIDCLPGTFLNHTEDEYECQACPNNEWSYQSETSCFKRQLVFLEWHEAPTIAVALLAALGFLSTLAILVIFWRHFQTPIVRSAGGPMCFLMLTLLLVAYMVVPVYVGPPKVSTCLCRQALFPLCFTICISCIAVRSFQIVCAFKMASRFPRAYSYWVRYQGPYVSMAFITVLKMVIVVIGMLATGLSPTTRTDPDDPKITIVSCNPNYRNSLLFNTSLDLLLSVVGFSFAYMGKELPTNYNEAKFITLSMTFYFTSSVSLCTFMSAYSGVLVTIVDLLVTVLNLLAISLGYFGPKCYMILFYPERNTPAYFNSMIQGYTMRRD
T1 sequence (Q7RTX0 21-852 partner): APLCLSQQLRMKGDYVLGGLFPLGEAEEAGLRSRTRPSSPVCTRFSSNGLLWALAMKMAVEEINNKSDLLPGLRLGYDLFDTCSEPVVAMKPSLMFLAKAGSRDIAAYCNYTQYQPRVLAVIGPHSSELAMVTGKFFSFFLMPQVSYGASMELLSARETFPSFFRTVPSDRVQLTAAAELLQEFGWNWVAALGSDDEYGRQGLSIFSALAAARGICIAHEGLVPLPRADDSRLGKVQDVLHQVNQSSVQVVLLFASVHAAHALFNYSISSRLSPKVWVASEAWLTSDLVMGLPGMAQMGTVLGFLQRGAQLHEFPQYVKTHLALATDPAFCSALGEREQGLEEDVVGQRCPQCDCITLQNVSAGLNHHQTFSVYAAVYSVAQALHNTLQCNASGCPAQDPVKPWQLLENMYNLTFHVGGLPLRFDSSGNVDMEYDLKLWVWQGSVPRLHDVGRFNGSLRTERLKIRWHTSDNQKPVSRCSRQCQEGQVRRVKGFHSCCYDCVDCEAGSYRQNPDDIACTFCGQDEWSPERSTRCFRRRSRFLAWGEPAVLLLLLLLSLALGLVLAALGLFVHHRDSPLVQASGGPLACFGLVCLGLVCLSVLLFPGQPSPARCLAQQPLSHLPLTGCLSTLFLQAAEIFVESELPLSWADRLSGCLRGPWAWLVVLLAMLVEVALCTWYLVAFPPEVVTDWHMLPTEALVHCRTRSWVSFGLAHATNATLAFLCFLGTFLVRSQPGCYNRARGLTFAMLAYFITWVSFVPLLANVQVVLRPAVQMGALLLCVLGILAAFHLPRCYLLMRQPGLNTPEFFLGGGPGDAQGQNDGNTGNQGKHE

smTas1R2/smTas1R3 = smTas1R2/smTas1R3 (Saimiri sciureus, UniProt A3QP08); test: Ca2+ mobilization, wild type squirrel monkey sweet taste receptor; assay type: cell-based, squirrel monkey (Saimiri sciureus); conditions: HEK293E cells with Gα16-gust44
[2] = cited from earlier work
[3] = molecular target: hTas1R2:S40T/V66L/I67S/D142E+hTas1R3 (Homo sapiens, UniProt Q8TE23, D142E/I67S/S40T/V66L); test: Ca2+ mobilization, mutated human receptor; assay type: cell-based; conditions: aspartame 10mM, neotame 1mM, sucralose 2 mM; compared with hTas1R2/hTas1R3
In short: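 HEK293E cells grown at 37°C in Opti-MEM with 5% FBS and seeded at 50,000/well. Cells co-lipofected with Tas1R plasmids and Gα16-gust44 (0.06 μg each per well); medium changed at 20 h, assayed 24 h later. Cells loaded 1 h with Fluo-4 AM in HEPES-buffered HBSS. Tastant added at 30 s; fluorescence (ex 488/em 525 nm) read every 2 s for 150 s more. ΔF/F normalised to human receptor maximal sucralose response; mean ± SEM, three independent experiments.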

[4] = ΔF/F normalized to maximum response of hTas1R2/hTas1R3 to neotame

Sequence of smTas1R2/smTas1R3 (A3QP08 20-834): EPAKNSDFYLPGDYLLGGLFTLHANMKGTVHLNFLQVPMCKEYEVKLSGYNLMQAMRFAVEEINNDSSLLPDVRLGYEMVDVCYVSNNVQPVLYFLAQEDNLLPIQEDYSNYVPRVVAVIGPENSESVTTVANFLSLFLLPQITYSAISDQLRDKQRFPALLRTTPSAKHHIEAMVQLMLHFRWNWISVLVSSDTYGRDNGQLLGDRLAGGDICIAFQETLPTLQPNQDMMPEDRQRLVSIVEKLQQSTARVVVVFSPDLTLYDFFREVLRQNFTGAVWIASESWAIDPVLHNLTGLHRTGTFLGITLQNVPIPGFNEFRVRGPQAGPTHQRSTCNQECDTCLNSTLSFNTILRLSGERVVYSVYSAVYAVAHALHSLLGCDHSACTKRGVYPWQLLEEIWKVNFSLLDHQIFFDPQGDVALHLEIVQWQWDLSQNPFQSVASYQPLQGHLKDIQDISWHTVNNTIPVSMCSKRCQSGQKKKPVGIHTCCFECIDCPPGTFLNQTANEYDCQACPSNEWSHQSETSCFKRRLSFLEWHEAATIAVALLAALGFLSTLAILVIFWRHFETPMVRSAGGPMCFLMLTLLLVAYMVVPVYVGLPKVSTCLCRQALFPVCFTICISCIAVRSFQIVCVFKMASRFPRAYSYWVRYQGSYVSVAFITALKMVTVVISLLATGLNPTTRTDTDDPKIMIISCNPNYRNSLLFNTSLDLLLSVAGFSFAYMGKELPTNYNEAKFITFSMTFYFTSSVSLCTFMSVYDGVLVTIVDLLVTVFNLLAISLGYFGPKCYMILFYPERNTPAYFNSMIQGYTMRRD
Sequence of smTas1R2:S67I+smTas1R3 (A3QP08 20-834 S67I): as the sequence (A3QP08 20-834) above, with S48I counted along it
Sequence of hTas1R2:S40T/V66L/I67S/D142E+hTas1R3 (Q8TE23 20-839 S40T/V66L/I67S/D142E, one chain of several): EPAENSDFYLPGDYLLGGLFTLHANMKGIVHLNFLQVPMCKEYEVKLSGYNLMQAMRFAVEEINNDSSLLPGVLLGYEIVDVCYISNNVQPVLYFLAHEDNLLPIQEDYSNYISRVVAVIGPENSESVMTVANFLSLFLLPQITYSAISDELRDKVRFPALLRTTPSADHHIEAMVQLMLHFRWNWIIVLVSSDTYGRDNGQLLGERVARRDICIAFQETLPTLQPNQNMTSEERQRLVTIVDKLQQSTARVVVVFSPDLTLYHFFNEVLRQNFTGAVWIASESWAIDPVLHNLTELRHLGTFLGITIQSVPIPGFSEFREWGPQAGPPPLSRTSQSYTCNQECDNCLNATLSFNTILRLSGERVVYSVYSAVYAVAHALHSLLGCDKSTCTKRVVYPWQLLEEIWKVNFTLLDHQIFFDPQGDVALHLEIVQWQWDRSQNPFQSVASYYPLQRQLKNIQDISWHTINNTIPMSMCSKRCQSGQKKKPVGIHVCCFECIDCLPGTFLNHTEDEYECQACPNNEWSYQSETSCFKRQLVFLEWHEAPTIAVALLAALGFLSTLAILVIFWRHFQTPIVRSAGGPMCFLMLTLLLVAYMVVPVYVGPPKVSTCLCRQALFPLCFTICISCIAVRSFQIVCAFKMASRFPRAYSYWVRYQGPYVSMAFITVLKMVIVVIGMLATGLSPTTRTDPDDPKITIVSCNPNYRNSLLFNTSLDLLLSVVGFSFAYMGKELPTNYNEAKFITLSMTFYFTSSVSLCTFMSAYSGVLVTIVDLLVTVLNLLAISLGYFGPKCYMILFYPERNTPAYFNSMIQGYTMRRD

| SMILES | calcium response to sweetener (smTas1R2:S67I+smTas1R3) | calcium response to sweetener [1] | response in dose-response experiment ([1]; dose-response) | response in dose-response experiment (smTas1R2/smTas1R3) | sweet potency relative to sucrose ([2]; ref Meguro et al., 2000) [times] | calcium response to sweetener [3] | EC50 ([1]; HEK293E cells with Gα16-gust44, dose-response, calcium mobilization) [mM] | Bottom (B) of sigmoid dose-response fit [1, 4] | Top (T) of sigmoid dose-response fit [1, 4] | sweetness relative to aspartame ([2]; ref Garbow et al., 2001) |
| --- | --- | --- | --- | --- | --- | --- | --- | --- | --- | --- |
| COC(=O)[C@H](Cc1ccccc1)NC(=O)[C@@H](N)CC(=O)O [aspartame, L-α-aspartly-L-phenylalanine methyl ester] (H-Asp-Phe-OMe) | not able to recover | abolition | no responses | no response | 200 | greatly impaired |  |  |  |  |
| COC(=O)[C@H](Cc1ccccc1)NC(=O)[C@H](CC(=O)O)NCCC(C)(C)C [neotame] | not able to recover | significant reduction | weaker responses | no response |  | greatly impaired | 4.7 | −1.772 | 51.81 | about 40 times |

From publication PMC3149845 (The Journal of neuroscience : the official journal of the …, 2011)
